An excerpt weighted towards active compounds, which were near 12% of everything screened.
Diaph inh CS – counter-screen for diaphorase-based assays: diaphorase inhibitors and chemical oxidizers. diaphorase resazurin-to-resorufin fluorescence, NADH, 16 min; bacterial (C. kluyveri) enzyme, not human. hit rate 0.69% among 190,000. inhibition, % at 20 µM. AID 1217;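 active = primary screen inhibition at 20 µM above a set limit, cut at about 50% in these data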;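 note: plate controls were DMSO with full reaction for no effect and wells lacking NADH for full effect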
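Benchmarks: positive control wells lacking NADH, neutral wells with DMSO only. System: bacterial diaphorase enzyme (C. kluyveri). Input: 0.14 U/mL diaphorase, enzyme working solution. Detection: resorufin fluorescence, excitation 544 nm, emission 590 nm. Times: 16-min room-temperature incubation before reading.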
L major viab – inhibitors of Leishmania major promastigote growth | Leishmania major promastigotes, resazurin fluorescence viability | inhibition, % at 10 µM | hit rate 9% among 200,000 | AID 1063; in the data active = inhibition above about 50%;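 note: promastigotes grown with compound for 44 hours at 28 °C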
WT yeast gro inh – growth inhibition of WT yeast, mitochondrial fusion screen | mitochondrial fusion phenotypic screen, WT strain | inhibition, % at 10 µM | hit rate 2.1% among 190,000; in the data active = inhibition above about 58%; tested in S. cerevisiae
KCC2 mod – KCC2 (human) Cl- transport modulation. Q9H2X9. KCC2 cells, thallium flux FluoZin-2 fluorescence. hit rate 2.2% among 190,000. B-score of Tl+ flux slope (higher = more flux/activation; lower = inhibition) at 10 µM;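 active = thallium flux slope and its plate-corrected score both differing from the plate sample mean at a set confidence after two filtering rounds, in either direction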;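 note: slope of fluorescence scaled to starting intensity during 10 to 20 s after thallium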
Diaphorase act – counter-screen for diaphorase-based assays: diaphorase activators and chemical reducers; Diaphorase/resazurin coupled assay, resorufin fluorescence, 16 min; active compounds read high; 1 = vehicle wells, 0 = NADH-free wells; activation factor at 20 µM; hit rate 0.005% among 190,000; AID 1229;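 active = diaphorase activity raised at least twofold by the compound at 20 µM; inactive = activation factor below 2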
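Measured by – red resorufin fluorescence at 544/590 nm excitation/emission · Test system – Clostridium kluyveri diaphorase, purified enzyme · Incubation – reaction time 16 min, room temperature · Buffer or medium – 50 mM HEPES pH 7.4 with 4.542 mM MgCl2, 0.005% Tween 20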
ROMK mod – human ROMK K+ channel modulation, primary screen | P48048 | Tet-inducible ROMK, thallium flux fluorescence; actives lie on both sides | B-score at 10 µM | hit rate 2% among 130,000;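 active = signal ratio slope over the read window, or its plate-corrected B-score, at least 3 SD from the plate mean, either direction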;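 note: B-score of the F/F0 ratio slope over 7 to 12 s after thallium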
* = called active by the depositor.

O=C(CN1C(=O)S/C(=C\C=C\c2ccccc2)C1=O)N1CCOCC1 was read as KCC2 mod -1.48 and ROMK mod -0.865.
Screening CCCCCCC(=O)Nc1nc(C)c(-c2csc(Nc3ccc(Cl)cc3)n2)s1 returned Diaph inh CS 30.8, L major viab 52.2*, WT yeast gro inh -3.9, KCC2 mod 0.0321 and Diaphorase act 0.7.
For CCOC(=O)C1(CCCc2ccccc2)CCN(Cc2nccn2CC)CC1 the results were Diaph inh CS 8.0, L major viab 74.6*, WT yeast gro inh 58.7*, KCC2 mod -0.583, Diaphorase act 0.9 and ROMK mod 0.667.
Screening Oc1ccc(CNC2CCCCC2)cc1 returned Diaph inh CS -8.8, L major viab 90.2*, WT yeast gro inh -0.2, Diaphorase act 1.1 and ROMK mod 0.91.
For c1ccc(-c2ccccc2OCCCN2CCCCCC2)cc1 the results were Diaph inh CS -15.7, L major viab 98.4*, WT yeast gro inh 14.1, KCC2 mod 1.78, Diaphorase act 1.2 and ROMK mod -2.2.
Cc1ccc(C(C(=O)NC2CCCC2)N(C(=O)Cc2cccs2)c2ccc(C)c(C)c2)o1 (stereo not given) was read as Diaph inh CS 22.3, L major viab 19.3, WT yeast gro inh 63.1* and Diaphorase act 0.8.
For CC(Oc1ccc(Cl)cc1Cl)C(=O)NC(=S)N1CCc2ccccc21 (stereo not given) the results were Diaph inh CS 5.7, L major viab -3.5, WT yeast gro inh 67.9, KCC2 mod 43.6* and Diaphorase act 0.9.
`Cc1ccc(OC(=O)c2sc3ncn(C)c(=O)c3c2C)cc1` gave Diaph inh CS 17.4, L major viab 25.0, WT yeast gro inh 5.9, KCC2 mod -0.156, Diaphorase act 0.8 and ROMK mod -0.578.
For CCN1CCN(Cc2ccc(OC)c(OCc3ccccc3)c2)CC1 the results were Diaph inh CS 17.1, L major viab 16.8, WT yeast gro inh 7.7, KCC2 mod 0.475 and Diaphorase act 0.8.
O=c1nc(N/N=C/c2ccccn2)cn[nH]1 was read as Diaph inh CS 2.4, L major viab 97.5*, WT yeast gro inh 18.2, KCC2 mod 0.739 and Diaphorase act 1.
Screening Cc1ccc(NC(=O)c2cc(=O)n(Cc3ccccc3)c(=O)[nH]2)cc1C returned Diaph inh CS 0.6, L major viab -7.3, WT yeast gro inh 5.2, KCC2 mod -0.0377, Diaphorase act 1 and ROMK mod 1.38.
`CCOc1ccc(S(=O)(=O)Nc2ccc(C(=O)NN)cc2)cc1` gave KCC2 mod 1.08.
For Cc1ccc(N2NC(=O)/C(=C/c3ccc(-c4ccc(Cl)c(C(=O)O)c4)o3)C2=O)cc1 the results were Diaph inh CS 22.9, L major viab -4.3, WT yeast gro inh 8.9, KCC2 mod -0.415, Diaphorase act 0.8 and ROMK mod 0.847.
`COc1cc(CN(C(=S)NCC(=O)O)C2CCCC2)cc(OC)c1OC` gave Diaph inh CS 0.8, L major viab 4.8, WT yeast gro inh -12.3, KCC2 mod 0.281, Diaphorase act 1 and ROMK mod 0.878.
Screening Cn1c(-c2ccc(Br)cc2)cnc1NCc1cccnc1 returned Diaph inh CS 3.9, L major viab 99.7*, WT yeast gro inh -1.6, KCC2 mod -0.242 and Diaphorase act 1.
O=S(=O)(c1ccc(S(=O)(=O)N(Cc2cccs2)CC2CCCO2)cc1)N1CCCCC1 (stereo not given) was read as Diaph inh CS 7.1, L major viab 7.1, WT yeast gro inh 17.3, Diaphorase act 0.9 and ROMK mod -0.92.
`Cc1cc(C)n(Cc2ccc(Cl)cc2Cl)c(=O)c1S(=O)(=O)c1ccccc1` gave Diaph inh CS 18.3, L major viab -1.3, WT yeast gro inh 30.7 and Diaphorase act 0.8.
Nc1nc(SCC(=O)c2cccc([N+](=O)[O-])c2)n[nH]1 was read as Diaph inh CS 6.9, L major viab 14.2, WT yeast gro inh -7.0, KCC2 mod 0.168, Diaphorase act 0.9 and ROMK mod 0.226.
For c1ccc(-c2nnc(SCCC3OCCCO3)o2)cc1 the results were Diaph inh CS 8.8, L major viab -2.5, WT yeast gro inh 10.2, KCC2 mod -0.0354 and Diaphorase act 0.9.

Compound activity deposited in PubChem by several laboratories.
